ChEMBL document CHEMBL3425408, “Design, synthesis, in vitro, and in vivo anticancer and antiangiogenic activity of novel 3-arylaminobenzofuran derivatives targeting the colchicine site on tubulin” (J Med Chem, 2015)
The source made the active and inactive calls. The calls are words filed in the database; no cut-off is given here.

Legend:
HeLa [1] = assay: Induction of cell cycle arrest in human HeLa cells assessed as increase in p-cdc2 Tyr15 expression at 250 nM after 24 hrs by Western blot analysis; assay type: functional, cell-based
Outline: (§1)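 HeLa cells treated 24 or 48 h. Lysates cleared at 15000g, and 10 μg protein run on 7.5–15% SDS-PAGE and blotted to PVDF. Membranes blocked in 5% BSA and probed for cyclin B, p-cdc2 Tyr15 and cdc25c, then detected with peroxidase secondary and ECL. Blots stripped and reprobed for β-actin as loading control.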

HeLa [2] = assay: Induction of apoptosis in human HeLa cells assessed as accumulation of annexin-V positive cells after at 100 to […] by annexin-V-FITC/PI based flow cytometry; assay type: functional, cell-based; details: TDE = time-dependent effect
Outline: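 HeLa cells treated 24 or 48 h, then double-stained with annexin V-FITC and PI. Surface phosphatidylserine exposure measured by flow cytometry.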

HeLa [3] = assay: Induction of cell cycle arrest in human HeLa cells assessed as increase in cyclin B expression at 100 nM after 24 hrs by Western blot analysis; assay type: functional, cell-based; outline: as §1
HeLa [4] = assay: Induction of apoptosis in human HeLa cells assessed as reduction in Bcl2 expression at 100 to 250 nM after 48 hrs by Western blotting analysis
HeLa [5] = assay: Induction of apoptosis in human HeLa cells assessed as caspase 9 activation at 100 to 250 nM by Western blot analysis; details: TDE = time-dependent effect
HeLa [6] = assay: Induction of apoptosis in human HeLa cells assessed as PARP cleavage at 100 to 250 nM after 24 to 48 hrs by Western blot analysis
PBL = assay: Cytotoxicity against human PHA-stimulated PBL cells after 72 hrs by MTT assay; assay type: cell-based
Outline: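 PBLs came from healthy donors by Lymphoprep gradient, were washed and left overnight in RPMI-1640 with 10% FBS. Nonadherent cells at 5 × 10^5 cells/mL were stimulated with 2.5 μg/mL PHA and given a range of concentrations for 72 h. […] Mean ± SEM of three experiments.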

Jurkat [7] = assay: Antiproliferative activity against human Jurkat cells after 72 hrs by (3-(4,5-dimethylthiazol-2-yl)-2,5-diphenyltetrazolium bromide test; assay type: functional, cell-based
Outline: (§2)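 Jurkat, RS4;11 and HL-60 cells grown in RPMI-1640; MCF-7, A549, HeLa and HT-29 cells grown in DMEM; both media with 10% FBS and penicillin/streptomycin. 8 × 10^3 cells per well were preincubated 18 h at 37 °C, 5% CO2, then exposed 72 h to a concentration range (DMSO ≤0.25%). Read-out was MTT; IC50 was taken against cells given the maximum DMSO. Mean ± SE of at least three experiments.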

HeLa [8] = assay: Induction of cell cycle arrest in human HeLa cells assessed as decrease in cyclin B expression at 100 to 250 nM after 48 hrs by Western blot analysis; assay type: functional, cell-based; outline: as §1
HeLa [9] = assay: Induction of apoptosis in human HeLa cells assessed as increase in Mcl-1 expression at 100 to 250 nM after 24 hrs by Western blotting analysis
Tubulin = Tubulin (Bos taurus, UniProt Q6B856+Q862L2+Q862F3); assay: Inhibition of bovine brain tubulin assembly after 20 mins incubation by spectrophotometric analysis
Outline: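 Bovine brain tubulin (10 μM) was preincubated with varying compound concentrations in glutamate buffer at 30 °C, then chilled to 0 °C. GTP was added to 0.4 mM final and the mixture warmed to 30 °C in cuvettes.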

HeLa [10] = assay: Induction of apoptosis in human HeLa cells assessed as caspase 3 activation after 24 to 48 hrs by Western blot analysis; assay type: functional, cell-based
Outline: (§3)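 HeLa lysates prepared after the indicated times. 10 μg protein separated by SDS-PAGE on PVDF blots. Primary antibodies (2 h, room temperature) against PARP, caspase-3, cleaved caspase-9, Bcl-2 and Mcl-1, then peroxidase secondary with ECL detection. β-Actin reprobe used as loading control.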

HeLa [11] = assay: Induction of apoptosis in human HeLa cells assessed as increase in proportion of cells with depolarized mitochondria after 24 to 48 hrs by JC1 staining based flow cytometry; assay type: functional, cell-based; details: TDE = time-dependent effect
Outline: (§4)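 HeLa cells treated 24 or 48 h, then stained with JC-1. Cells with depolarized mitochondria quantified by flow cytometry. Three independent experiments.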

A549 = assay: Antiproliferative activity against human A549 cells after 72 hrs by (3-(4,5-dimethylthiazol-2-yl)-2,5-diphenyltetrazolium bromide test; assay type: functional, cell-based; details: A549, 72 h
HeLa [12] = assay: Induction of cell cycle arrest in human HeLa cells assessed as decrease in p-cdc2 Tyr15 expression at 100 to 250 nM after 48 hrs by Western blot analysis; assay type: functional, cell-based; outline: as §1
Jurkat [13] = assay: Induction of cells cycle arrest in human Jurkat cells assessed as cell arrest at G2/M phase at > 60 nM after 24 hrs by propidium iodide based flow cytometric analysis; assay type: functional
Outline: (§5)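 HeLa or Jurkat cells (5 × 10^5) treated 24 h. Cells fixed in ice-cold 70% ethanol, lysed with RNase A and 0.1% Triton X-100, and stained with propidium iodide. DNA content analyzed by flow cytometry to give cell-cycle phase distribution.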

HeLa [14] = assay: Induction of apoptosis in human HeLa cells assessed as increase in proportion of cells with depolarized mitochondria at 100 to […] by JC1 staining based flow cytometry; assay type: functional, cell-based; outline: as §4
HeLa [15] = assay: Effect on phosphatase cdc25 expression in human HeLa cells at 100 to 250 nM after 24 to 48 hrs by Western blot analysis; assay type: functional, cell-based; outline: as §1
Jurkat [16] = assay: Induction of cell cycle arrest in human Jurkat cells assessed as cell arrest at G2/M phase after 24 hrs by propidium iodide based flow cytometric analysis; assay type: functional; outline: as §5
HeLa [17] = assay: Induction of apoptosis in human HeLa cells assessed as caspase 3 activation at 100 to […] by Western blot analysis; assay type: functional, cell-based; details: TDE = time-dependent effect; outline: as §3
[18] = Antiproliferative activity against human RS4:11 cells after 72 hrs by (3-(4,5-dimethylthiazol-2-yl)-2,5-diphenyltetrazolium bromide test; assay type: functional, cell-based; details: RS4-11, 72 h; outline: as §2
HUVEC = assay: Cytotoxicity against human HUVEC cells after 72 hrs by MTT assay; assay type: cell-based
Outline: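 HUVECs were isolated from umbilical cord veins, kept in M200 with low-serum growth supplement and used at passages 1–6. […] Mean ± SEM of three separate experiments.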

HeLa [19] = assay: Induction of cells cycle arrest in human HeLa cells assessed as cell arrest at G2/M phase at > 60 nM after 24 hrs by propidium iodide based flow cytometric analysis; assay type: functional; outline: as §5
[20] = Antiproliferative activity against human HL60 cells after 72 hrs by (3-(4,5-dimethylthiazol-2-yl)-2,5-diphenyltetrazolium bromide test; assay type: functional, cell-based; details: HL-60, 72 h; outline: as §2
HeLa [21] = assay: Induction of apoptosis in human HeLa cells assessed as reduction in Mcl-1 expression at 100 to 250 nM after 48 hrs by Western blotting analysis
HeLa [22] = assay: Induction of apoptosis in human HeLa cells assessed as caspase 9 activation after 24 to 48 hrs by Western blot analysis; assay type: functional, cell-based; outline: as §3
HT-29 = assay: Antiproliferative activity against human HT-29 cells after 72 hrs by (3-(4,5-dimethylthiazol-2-yl)-2,5-diphenyltetrazolium bromide test; assay type: functional, cell-based; details: HT-29, 72 h

Structure (SMILES) | Activity (HeLa [1]) | Activity (HeLa [2]) | Activity (HeLa [3]) | Activity (HeLa [4]) | Activity (HeLa [5]) | Activity (HeLa [6]) | IC50 (PBL) | IC50 (Jurkat [7]) | Activity (HeLa [8]) | Activity (HeLa [9]) | IC50 (Tubulin) | Activity (HeLa [10]) | Activity (HeLa [11]) | IC50 (A549) | inhibition (HeLa [12]) | Activity (Jurkat [13]) | Activity (HeLa [14]) | Activity (HeLa [15]) | Activity (Jurkat [16]) | Activity (HeLa [17]) | other results
CCOC(=O)c1oc2cc(OC)ccc2c1Nc1cc(OC)c(OC)c(OC)c1 | Active | tde | Active | Active | tde | Active | 6300 nM | 22 nM | Active | inactive | 1500 nM | Dose-dependent effect | tde | 36 nM | Active | >70% | Dose-dependent effect | inactive | Dose-dependent effect | tde | IC50 [18]: 100 nM; IC50 (HUVEC): 220 nM; Activity (HeLa [19]): >70%; IC50 [20]: 24 nM; Activity (HeLa [21]): Active; Activity (HeLa [22]): Dose-dependent effect; IC50 (HT-29): 17 nM
COC(=O)c1oc2cc(OC)ccc2c1Nc1cc(OC)c(OC)c(OC)c1 | Active | tde | Active | Active | tde | Active | > 10000 nM | 8 nM | Active | Active | 1100 nM | Dose-dependent effect | tde | 9 nM | Active | >70% | Dose-dependent effect | inactive | Dose-dependent effect | tde | IC50 [18]: 0.3 nM; IC50 (HUVEC): 750 nM; Activity (HeLa [19]): >70%; IC50 [20]: 5 nM; Activity (HeLa [21]): Active; Activity (HeLa [22]): Dose-dependent effect; IC50 (HT-29): 3 nM
